From ChEMBL document CHEMBL1132698, “3-(Piperazinylpropyl)indoles: selective, orally bioavailable h5-HT1D receptor agonists as potential antimigraine agents” (J Med Chem, 1999)

How the values were obtained:
[1] = target: T1, 5-hydroxytryptamine receptor 1D (Homo sapiens, UniProt P28221); experiment: Displacement of [3H]5-HT binding to the cloned human 5-hydroxytryptamine 1D receptor stably expressed in CHO cells; assay type: cell-based
Method in brief: (§1)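 Membranes from CHO cells stably expressing human 5-HT1D receptor were washed, pre-incubated 10 min at 37 °C, then assayed at 0.2 mg protein/mL in 50 mM Tris-HCl pH 7.7 with 4 mM CaCl2, 0.01 mM pargyline and 0.1% ascorbate. […] Filtration and counting followed; IC50 came from nonlinear regression; ≥3 experiments, geometric means.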

[2] = target: 5-hydroxytryptamine receptor 1B (Homo sapiens, UniProt P28222); experiment: Displacement of [3H]5-HT binding from cloned human 5-hydroxytryptamine 1B receptor stably expressed in CHO cells.; assay type: cell-based
Chain of 5-hydroxytryptamine receptor 1B (P28222 whole entry): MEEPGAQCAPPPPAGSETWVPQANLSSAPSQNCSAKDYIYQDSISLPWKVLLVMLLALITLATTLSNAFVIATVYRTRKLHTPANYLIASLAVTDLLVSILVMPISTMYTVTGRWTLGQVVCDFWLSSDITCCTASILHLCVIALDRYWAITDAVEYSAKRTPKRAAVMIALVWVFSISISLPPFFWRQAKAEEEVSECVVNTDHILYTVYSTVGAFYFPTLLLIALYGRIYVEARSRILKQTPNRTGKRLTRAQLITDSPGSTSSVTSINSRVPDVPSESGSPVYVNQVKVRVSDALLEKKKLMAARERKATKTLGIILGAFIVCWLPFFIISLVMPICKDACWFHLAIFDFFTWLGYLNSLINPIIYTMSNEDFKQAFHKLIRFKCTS

[3] = target: T1, 5-hydroxytryptamine receptor 1D; experiment: Relative efficacy in stimulation of [35S]GTP-gamma-S, binding in CHO cells compared to 5-HT; assay type: functional, cell-based
[4] = target: T1, 5-hydroxytryptamine receptor 1D; experiment: Stimulation of [35S]GTP-gamma-S, binding in CHO cells expressing the human 5-hydroxytryptamine 1D receptor.; assay type: functional, cell-based
Method in brief: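 Membranes from CHO cells stably expressing human 5-HT1D were used at 40 μg protein/mL in HEPES 20 mM, NaCl 100 mM, MgCl2 10 mM, pargyline, ascorbate, pH 7.4. They were preincubated with 100 μM GDP plus compound for 20 min at 30 °C, then 15 min on ice. 100 pM [35S]GTPγS was added for 30 min at 30 °C, followed by filtration and counting. EC50 and Emax (relative to 5-HT maximum) came from nonlinear regression.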

[5] = target: T1, 5-hydroxytryptamine receptor 1D; experiment: Displacement of [3H]5-HT from human 5-hydroxytryptamine 1D receptor expressed in CHO cells; assay type: cell-based; method in brief: as §1
[6] = target: T1, 5-hydroxytryptamine receptor 1D; experiment: Displacement of [3H]5-HT binding from human 5-hydroxytryptamine 1D receptor expressed in CHO cells; assay type: cell-based
[7] = target: T1, 5-hydroxytryptamine receptor 1D; experiment: Stimulation of [35S]GTP-gamma-S, binding in CHO cells expressing the 5-hydroxytryptamine 1D receptor; assay type: functional, cell-based

T1 sequence (P28221 whole entry): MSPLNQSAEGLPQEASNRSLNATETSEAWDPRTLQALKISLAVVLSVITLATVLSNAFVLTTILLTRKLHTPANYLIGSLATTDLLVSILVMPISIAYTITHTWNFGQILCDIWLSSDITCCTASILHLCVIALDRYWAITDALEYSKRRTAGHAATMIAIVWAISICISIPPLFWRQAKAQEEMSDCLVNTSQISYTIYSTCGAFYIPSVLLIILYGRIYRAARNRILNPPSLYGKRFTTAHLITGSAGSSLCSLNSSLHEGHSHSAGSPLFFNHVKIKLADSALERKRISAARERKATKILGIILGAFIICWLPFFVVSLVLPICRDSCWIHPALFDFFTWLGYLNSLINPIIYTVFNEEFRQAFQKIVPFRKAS

SMILES	IC50 [1] [nM]	IC50 [2] [nM]	Relative efficacy [3] [%]	EC50 [4] [nM]	IC50 [5] [nM]	IC50 [6] [nM]	EC50 [7] [nM]
CN(C)CCc1c[nH]c2ccc(-n3cnnc3)cc12	–	–	115	–	–	–	–
Clc1ccc(CN2CCN(CCCc3c[nH]c4ccc(-n5cnnc5)cc34)CC2)cc1	0.5	59	63	1.2	–	–	–
Fc1ccc(CN2CCN(CCCc3c[nH]c4ccc(-n5cnnc5)cc34)CC2)cc1	0.1	20	77	0.3	–	–	–
CC(=O)Nc1cccc(CN2CCN(CCCc3c[nH]c4ccc(-n5cnnc5)cc34)CC2)c1	0.2	2.4	70	0.2	–	–	–
c1cc(CN2CCN(CCCc3c[nH]c4ccc(-n5cnnc5)cc34)CC2)co1	–	27	70	0.3	1.1	–	–
c1ccc(CCN2CCN(CCCc3c[nH]c4ccc(-n5cnnc5)cc34)CC2)cc1	–	–	73	1.7	–	–	–
Fc1ccc(CCN2CCN(CCCc3c[nH]c4ccc(-n5cnnc5)cc34)CC2)cc1F	0.9	83	91	0.7	–	–	–
CNCC(c1ccccc1)N1CCN(CCCc2c[nH]c3ccc(-n4cnnc4)cc23)CC1 (stereo not drawn)	0.9	17	103	1.7	–	–	–
c1cc2[nH]cc(CCN3CCCC3)c2cc1-n1cnnc1	–	–	120	–	–	–	–
CN(C)C(=O)C(c1ccccc1)N1CCN(CCCc2c[nH]c3ccc(-n4cnnc4)cc23)CC1 (stereo not drawn)	1	102	68	0.8	–	–	–
S=C1CN(CCCc2c[nH]c3ccc(-n4cnnc4)cc23)CCN1Cc1ccccc1	0.8	18	97	2.3	–	–	–
c1ccc(CN2CCN(CCCc3c[nH]c4ccc(-n5cnnc5)cc34)CC2)cc1	0.1	11	57	0.2	–	–	–
c1ccc(CNC[C@@H]2CCN(CCc3c[nH]c4ccc(-n5cnnc5)cc34)C2)cc1	–	37	102	–	–	0.6	–
O=C1CN(Cc2ccccc2)CCN1CCCc1c[nH]c2ccc(-n3cnnc3)cc12	173	3900	–	–	–	–	–
c1cnc(N2CCN(CCCc3c[nH]c4ccc(-n5cnnc5)cc34)CC2)nc1	0.6	0.5	59	0.6	–	–	–
c1cncc(CCN2CCN(CCCc3c[nH]c4ccc(-n5cnnc5)cc34)CC2)c1	4.9	93	69	7.8	–	–	–
CC(c1ccccc1)N1CCN(CCCc2c[nH]c3ccc(-n4cnnc4)cc23)CC1 (stereo not drawn)	1	13	–	–	–	–	–
CC(CN1CCN(CCCc2c[nH]c3ccc(-n4cnnc4)cc23)CC1)c1ccccc1 (stereo not drawn)	0.8	45	94	0.3	–	–	–
CN1CCN(CCCCc2c[nH]c3ccc(-n4cnnc4)cc23)CC1	210	5100	–	–	–	–	–
c1c[nH]c(CN2CCN(CCCc3c[nH]c4ccc(-n5cnnc5)cc34)CC2)n1	1.6	36	68	2	–	–	–
c1cc2[nH]cc(CCCN3CCOCC3)c2cc1-n1cnnc1	8.8	7.4	–	–	–	–	–
CN1CCN(CCc2c[nH]c3ccc(-n4cnnc4)cc23)CC1	134	304	61	–	–	–	105
c1ccc(CCCN2CCN(CCCc3c[nH]c4ccc(-n5cnnc5)cc34)CC2)cc1	4.9	85	68	4	–	–	–
c1cncc(CN2CCN(CCCc3c[nH]c4ccc(-n5cnnc5)cc34)CC2)c1	0.3	22	69	0.3	–	–	–
Fc1ccc(CCN2CCN(CCCc3c[nH]c4ccc(-n5cnnc5)cc34)CC2)cc1	–	–	81	–	–	–	–
N#Cc1ccc(CN2CCN(CCCc3c[nH]c4ccc(-n5cnnc5)cc34)CC2)cc1	0.7	130	71	1.1	–	–	–

More lines, now with the values ahead:

IC50 [1] [nM]	IC50 [2] [nM]	Relative efficacy [3] [%]	EC50 [4] [nM]	IC50 [5] [nM]	IC50 [6] [nM]	EC50 [7] [nM]	SMILES
1.4	13	–	–	–	–	–	c1ccc(N2CCN(CCCc3c[nH]c4ccc(-n5cnnc5)cc34)CC2)cc1
0.6	23	66	1	–	–	–	c1cc(CN2CCN(CCCc3c[nH]c4ccc(-n5cnnc5)cc34)CC2)ccn1
–	–	61	–	–	–	–	NC(=O)C(c1ccccc1)N1CCN(CCCc2c[nH]c3ccc(-n4cnnc4)cc23)CC1 (stereo in doubt; 6q) [listing 1 of 2 here]
6.6	282	85	7.5	–	–	–	O=C1CN(CCCc2c[nH]c3ccc(-n4cnnc4)cc23)CCN1Cc1ccccc1
–	–	77	–	–	–	–	NC(=O)C(c1ccccc1)N1CCN(CCCc2c[nH]c3ccc(-n4cnnc4)cc23)CC1 (stereo in doubt; 6p) [listing 1 of 2 here]
0.2	13	–	0.2	–	–	–	NC(=O)C(c1ccccc1)N1CCN(CCCc2c[nH]c3ccc(-n4cnnc4)cc23)CC1 (stereo in doubt; 6p) [listing 2 of 2 here]
0.7	9.5	74	0.3	–	–	–	OCC(c1ccccc1)N1CCN(CCCc2c[nH]c3ccc(-n4cnnc4)cc23)CC1 (stereo not drawn)
5.2	78	–	–	–	–	–	O=C1CN(CCCc2c[nH]c3ccc(-n4cnnc4)cc23)CCN1CCc1ccccc1
31	145	–	–	–	–	–	c1cc2[nH]cc(CCCN3CCNCC3)c2cc1-n1cnnc1
2.5	56	78	6.1	–	–	–	CC(=O)Nc1ccc(CN2CCN(CCCc3c[nH]c4ccc(-n5cnnc5)cc34)CC2)cc1
0.4	18	66	0.5	–	–	–	c1coc(CN2CCN(CCCc3c[nH]c4ccc(-n5cnnc5)cc34)CC2)c1
0.5	98	80	1.4	–	–	–	Fc1ccccc1CCN1CCN(CCCc2c[nH]c3ccc(-n4cnnc4)cc23)CC1
–	260	85	1.8	–	–	–	CC(=O)Nc1ccc(CCN2CCN(CCCc3c[nH]c4ccc(-n5cnnc5)cc34)CC2)cc1
6.9	46	–	–	–	–	–	Cc1noc(-c2ccc(CCN3CCN(CCCc4c[nH]c5ccc(-n6cnnc6)cc45)CC3)cc2)n1
33	309	95	–	–	–	54	CN1CCN(CCCc2c[nH]c3ccc(-n4cnnc4)cc23)CC1
0.4	18	67	0.3	–	–	–	c1ccc(CN2CCN(CCCc3c[nH]c4ccc(-n5cnnc5)cc34)CC2)nc1
–	282	82	–	–	5.2	11	FC(F)(F)c1ccc(CN2CCN(CCCc3c[nH]c4ccc(-n5cnnc5)cc34)CC2)cc1
–	55	–	–	–	2.3	3.8	NC(=O)C(c1ccccc1)N1CCN(CCCc2c[nH]c3ccc(-n4cnnc4)cc23)CC1 (stereo in doubt; 6q) [listing 2 of 2 here]
0.5	72	88	1	–	–	–	Fc1cccc(CCN2CCN(CCCc3c[nH]c4ccc(-n5cnnc5)cc34)CC2)c1
